Test results: ChEMBL document CHEMBL3259584, “Antiproliferative novel isoxazoles: modeling, virtual screening, synthesis, and bioactivity evaluation” (Eur J Med Chem, 2014)

Experiments:
[1] = test system: HeLa; test: Antiproliferative activity against human HeLa cells after 5 days by coulter counter analysis; format: functional, cell-based; settings: 120 h
Summary of the method: (§1)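 Mouse brain endothelial cells (MBEC), HeLa and MCF-7 were maintained in DMEM with 10 mM Hepes and 10% FBS. Cells were seeded at 10,000 cells per cm2. After 16 h the medium was replaced with fresh medium containing 5-fold serial dilutions of compound. On day 5 cells were trypsinized and counted electronically. IC50 was taken as the concentration halving cell number relative to untreated control counts.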

[2] = Antiproliferative activity against human HMEC1 cells after 5 days by coulter counter analysis; format: cell-based; settings: HMEC-1, 120 h
Summary of the method: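 HMEC-1 human microvascular endothelial cells were grown in EGM-2 MV endothelial medium and plated at 10,000 cells per cm2. After 16 h they received fresh medium with 5-fold dilutions of compound. On day 5 cells were trypsinized and counted with a Coulter counter. IC50 was the concentration reducing cell count by 50% relative to control cultures.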

[3] = Antiproliferative activity against MBEC after 5 days by coulter counter analysis; set-up: species or system Mus musculus; summary of the method: as §1
[4] = test system: MCF7; test: Antiproliferative activity against human MCF7 cells after 5 days by coulter counter analysis; format: functional, cell-based; settings: MCF7, 120 h; summary of the method: as §1

Row | Structure (SMILES) | IC50 [1] [µM] | IC50 [2] [µM] | IC50 [3] [µM] | IC50 [4] [µM]
1 | Oc1ccc2c(c1)CCc1c(-c3ccc(F)cc3)noc1-2 | > 100 | 46 | 38 | > 100
2 | COc1ccc2c(c1)CCc1c(-c3ccc(OC)c(OC)c3)noc1-2 | > 100 | > 100 | > 100 | > 100
3 | COc1ccc(-c2noc3c2CCc2cc(OC)ccc2-3)cc1 | > 100 | > 100 | > 100 | > 100
4 | Oc1ccc(-c2noc3c2CCc2cc(O)ccc2-3)cc1 | 3.3 | 6.7 | 4.6 | 3.1
5 | Oc1ccc2c(c1)CCc1c(-c3ccc(O)c(O)c3)noc1-2 | 0.97 | 0.42 | 0.96 | 0.72
6 | CCc1c(-c2ccc(O)cc2)noc1-c1ccc(O)cc1 | 16 | 9.7 | 13 | 9.8
7 | CCc1c(-c2ccc(OC)cc2)noc1-c1ccc(OC)cc1 | > 100 | > 100 | > 100 | > 100
8 | Oc1ccc(-c2cc(-c3ccc(O)cc3)on2)cc1 | 6 | 6.3 | 2.5 | 5.2
9 | COc1ccc2c(c1)CCc1c(-c3ccc(SC(F)(F)F)cc3)noc1-2 | > 100 | > 100 | > 100 | > 100
10 | COc1ccc(-c2noc3c2CCc2cc(OC)c(OC)cc2-3)cc1 | > 100 | > 100 | > 100 | > 100
11 | COc1ccc(-c2noc(-c3ccc(OC)cc3)c2C)cc1 | > 100 | > 100 | > 100 | > 100
12 | COc1ccc(-c2noc3c2CCc2cc(OC)c(OC)cc2-3)cc1OC | 0.59 | 0.56 | 1.1 | 0.36
13 | Oc1ccc2c(c1)CCc1c(-c3ccc(SC(F)(F)F)cc3)noc1-2 | 55 | 65 | 67 | 81
14 | Oc1ccc(-c2noc3c2CCc2cc(O)c(O)cc2-3)cc1O | 9.1 | 4.2 | 10 | 2.1
15 | Oc1ccc(-c2noc3c2CCc2cc(O)c(O)cc2-3)cc1 | 10 | 7.4 | 6.8 | 2.1
16 | COc1ccc2c(c1)CCc1c(-c3ccc(F)cc3)noc1-2 | 34 | > 100 | > 100 | > 100
17 | Cc1c(-c2ccc(O)cc2)noc1-c1ccc(O)cc1 | 15 | 47 | 19 | 48
18 | COc1ccc(-c2cc(-c3ccc([N+](=O)[O-])cc3)on2)cc1 | > 100 | > 100 | > 100 | > 100
19 | O=[N+]([O-])c1ccc(-c2cc(-c3ccc(O)cc3)no2)cc1 | 57 | 27 | 42 | 53
20 | COc1ccc(-c2cc(-c3ccc(OC)cc3)on2)cc1 | > 100 | > 100 | > 100 | > 100
